Data on 21 molecules can be found in ChEMBL document CHEMBL1125794, “Synthesis and antihypertensive activity of pyran oxygen and amide nitrogen replacement analogues of the potassium channel activator cromakalim” (1991).

What all share (assay type): functional, Artery
The subject of assay [1] is Rattus norvegicus. The assay can be described thus: The compound was tested for the maximum fall in systolic blood pressure 1-6 hr of 3.0 mg/kg oral dose administration in rats. In a few lines:
(§1)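 Conscious spontaneously hypertensive rats of Japanese (Okamoto) strain, 14-24 weeks old, hypertensive if systolic pressure >180 mmHg; groups of six per dose level unless indicated. Oral gavage via esophageal needle as solution or suspension in 1% w/v methylcellulose. Tail-cuff systolic pressure (each value mean of ≥6 recordings) taken predose and at intervals up to 6 h postdose.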

Assay [2] relates to Rattus norvegicus. Briefly: The compound was tested for the maximum fall in systolic blood pressure 1-6 hr of 1.0 mg/kg oral dose administration in rats. In short, it runs like this: as §1
Assay [3] concerns Rattus norvegicus. Briefly: The compound was tested for the maximum fall in systolic blood pressure 1-6 hr of 0.1 mg/kg oral dose administration in rats. In a few lines:
as §1

In assay [4] the test system is Rattus norvegicus. The assay can be described thus: The compound was tested for the maximum fall in systolic blood pressure 1-6 hr of 0.3 mg/kg oral dose administration in rats. In short, it runs like this:
as §1

For assay [5], the system named is Rattus norvegicus. The assay can be described thus: The compound was tested for the maximum fall in systolic blood pressure 1-6 hr of 10.0 mg/kg oral dose administration in rats. In a few lines:
as §1

The test system of assay [6] is Rattus norvegicus. Briefly: The compound was tested for the maximum fall in systolic blood pressure 1-6 hr of 10 mg/kg oral dose administration in rats. In a few lines: as §1
Assay [7] concerns Rattus norvegicus. Briefly: The compound was tested for the maximum fall in systolic blood pressure 1-6 hr of 3 mg/kg oral dose administration in rats. In a few lines:
as §1

As to `CNC(=O)CC1c2cc(C#N)ccc2OC(C)(C)C1O` (centres undefined), in the assay with Rattus norvegicus [1], the “Max fall in blood pressure” value is recorded as 9%. In the case of `CC(=O)NC1c2cc(C#N)ccc2CC(C)(C)C1O` (centres undefined), the “Max fall in blood pressure” value with Rattus norvegicus [1] amounted to 34%; in the assay with Rattus norvegicus [2], 22%. In the case of `CC1(C)C=C(N2CCCC2=O)c2cc(C#N)ccc2O1`, the “Max fall in blood pressure” value with Rattus norvegicus [3] is listed as 12%; in the assay with Rattus norvegicus [4], 47%. For the molecule `CC(=O)NC1c2cc(C#N)ccc2OC(C)(C)C1O` (centres undefined), the “Max fall in blood pressure” value in the assay with Rattus norvegicus [1] is recorded as 47%; in the assay with Rattus norvegicus [3], 18%; in the assay on Rattus norvegicus [2], 67%. For `CC1(C)Cc2ccc(C#N)cc2C(N2CCCC2=O)C1O` (centres undefined), the figures for the “Max fall in blood pressure” value with Rattus norvegicus [1] and in the assay on Rattus norvegicus [5] were 29% and 32%, respectively. `CNC(=O)NC1c2cc(C#N)ccc2OC(C)(C)[C@H]1O` (some centres undefined): the “Max fall in blood pressure” value in the assay with Rattus norvegicus [4] came to 31%; in the assay with Rattus norvegicus [2] it was 61%.

In the case of `CC1(C)Oc2ccc(C#N)cc2C(NC(=O)c2ccccc2)C1O` (centres undefined), the “Max fall in blood pressure” value was determined as 16% in the assay with Rattus norvegicus [4] and 41% with Rattus norvegicus [5]. `CC1(C)Oc2ccc(Cl)cc2C(N2CCCC2=O)C1O` (centres undefined): in the assay on Rattus norvegicus [6], the “Max fall in blood pressure” value stood at 37%.

`CC1(C)Nc2ccc(Cl)cc2C(N2CCCC2=O)C1O` (centres undefined): in the assay with Rattus norvegicus [6], the “Max fall in blood pressure” value was determined as 8%. On to `CC1(C)Cc2ccc(C#N)cc2C(NC(=O)c2ccccc2)C1O` (centres undefined), for which the “Max fall in blood pressure” value was 16% in the assay on Rattus norvegicus [1] and 44% in the assay on Rattus norvegicus [5]. For `CC1(C)C=C(N2CCCC2=O)c2cc(C#N)ccc2C1`, the “Max fall in blood pressure” value in the assay with Rattus norvegicus [1] worked out at 50%; in the assay on Rattus norvegicus [2], 23%.

Take `CC(=O)CC1c2cc(C#N)ccc2OC(C)(C)C1O` (centres undefined): the entries for the “Max fall in blood pressure” value with Rattus norvegicus [5] and in the assay with Rattus norvegicus [2] were 30% and 5%, respectively. As to `CC1(C)Nc2ccc(Br)cc2C(N2CCCC2=O)C1O` (centres undefined), the “Max fall in blood pressure” value with Rattus norvegicus [6] came to 6%.

Take `CC1(C)C=C(N2CCCC2=O)c2cc(Br)ccc2N1`: the “Max fall in blood pressure” value in the assay with Rattus norvegicus [6] turned out to be 4%. For the molecule `CN1CCC(C2c3cc(C#N)ccc3OC(C)(C)C2O)C1=O` (centres undefined), the “Max fall in blood pressure” value came to 10% with Rattus norvegicus [7] and 21% in the assay on Rattus norvegicus [5]. `CNC(=O)NC1c2cc(C#N)ccc2CC(C)(C)C1O` (centres undefined): the “Max fall in blood pressure” value is 23% in the assay on Rattus norvegicus [1] and 52% in the assay with Rattus norvegicus [5].

Take `CC1(C)Nc2ccc(C#N)cc2C(N2CCCC2=O)C1O` (centres undefined): the figures for the “Max fall in blood pressure” value in the assay with Rattus norvegicus [1], in the assay on Rattus norvegicus [6] and in the assay on Rattus norvegicus [5] were 26%, 9% and 39%, respectively. Take `CC1(C)Oc2ccc(C#N)cc2C(N2CCCC2=O)C1O` (centres undefined) [CROMAKALIM]: the “Max fall in blood pressure” value in the assay on Rattus norvegicus [4] was determined as 39%; in the assay on Rattus norvegicus [2], 47%. Regarding `CC1(C)C=C(N2CCCC2=O)c2cc(C#N)ccc2N1`, the “Max fall in blood pressure” value in the assay on Rattus norvegicus [1] is on record as 29%; with Rattus norvegicus [5], 49%; in the assay with Rattus norvegicus [2] it was 10%. Consider `CN(C)C(=O)CC1c2cc(C#N)ccc2OC(C)(C)C1O` (centres undefined), for which the “Max fall in blood pressure” value in the assay on Rattus norvegicus [1] is 51%; in the assay on Rattus norvegicus [2], 28%. With `CC1(C)C=C(N2CCCC2=O)c2cc(Cl)ccc2N1`, in the assay with Rattus norvegicus [6], the “Max fall in blood pressure” value was determined as 13%.
